Results: publication PMC7114156 (Antiviral Research, 2009)
Where “and” joins values, the source holds several entries; their conditions need not be identical. Equal values may be shown once.

Tests used:
IM9 cells [1] = test: Growth of IM9 cell line; format: cell-based, human
Namalwa = test: Growth of Namalwa; format: cell-based, human; conditions: 72 h
Procedure, shortened: (§1)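 Cell lines carrying integrated viral genomes were plated in 96-well plates in medium with test compound. Growth was read by ATP luminescence (CellTiter-Glo) for HEK293 and WI38 VA13, and by MTS reduction (A490 after 2 h at 37 °C) for Namalwa, W12 20861, SiHa, Caski and HeLa. K and Imax came from a fit to a modified Hill equation.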

W12-20850 cells = test: Growth of W12-20850 cells, actin DNA by qPCR; format: cell-based, human
HKC/HPV16 cells = test: Growth of HKC/HPV16 cells, MTS; format: cell-based, human
[2] = tested on: a variety of unrelated viruses; test: Replication of a variety of unrelated viruses in vitro; format: cell-based
WI38 VA13 = test: Growth of WI38 VA13; format: cell-based, human
Procedure, shortened: as §1

IFIT1 promoter = test: Luciferase assay, luciferase under control of the IFIT1 promoter in HEK293 cells; format: cell-based, human; conditions: 10 and 30 nM, over a 48-h period
human keratinocyte (HKC) = test: Growth of uninfected human keratinocytes; format: cell-based; conditions: 4 days
Procedure, shortened: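 W12-20850 cells were seeded at 7.5 × 10^3 cells/well into 96-well plates containing test compound, 100 to 0.001 μM. Plates were held 4 days at 37 °C, 5% CO2. Growth was read by MTS (A490), and HPV16 DNA was then measured from the same cells. Uninfected human keratinocytes were run in parallel and read by MTS.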

HIV-1 = HIV-1 infection in PBMCs; format: cell-based
[3] = Growth of HUVEC endothelial cells, MTS; format: cell-based; conditions: human
Procedure, shortened: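 Primary cells were plated in 96-well plates with serial dilutions of test compound, 3 nM to 100 μM, for 72 h at 37 °C. Read-out was CTG for resting B and CD4 T cells and MTS for PBMC, WI38 and HUVEC. Purity was 90–95% for B cells and 97% for CD4 cells. Activated PBMCs were stimulated with phytohemagglutinin plus IL2.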

[4] = tested on: activated primary B cells; test: Growth of activated primary B cells, CTG; format: cell-based, human; conditions: read-out: CC50, host primary cell growth, 72 h
SiHa = test: Growth of SiHa; format: cell-based, human; conditions: 72 h
Procedure, shortened: as §1

CIN612 cells = test: Growth of CIN612 cells, MTS; format: cell-based, human
HEK293 = test: Growth of HEK293; format: cell-based, human
Procedure, shortened: as §1

HPV-16 [5] = test: HPV DNA by qPCR in HKC/HPV16 cells; format: cell-based
HPV-31 = test: HPV DNA by qPCR in CIN612 cells; format: cell-based
W12 20861 = test: Growth of W12 20861; format: cell-based, human; conditions: 72 h
Procedure, shortened: as §1

B-LCL 5/2/1 = test: Growth of B-LCL 5/2/1; format: cell-based, human
SV40 strain Pa-57 = test: SV40 assay: SV40 replication in Vero cells, viral DNA by qPCR; format: cell-based; conditions: ratio proportional to viral DNA per cell
Procedure, shortened: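 Vero cells at 2 × 10^4 cells/well were allowed to adhere for 4 h. They were infected with SV40 strain Pa-57 at MOI 0.1 for 2 h. Inoculum was removed and test compound added at 100 to 0.003 μM for 3 days. SV40 DNA was read by qPCR, and growth by MTS in parallel on uninfected cells. The SV40 DNA/MTS ratio was expressed as % of untreated control.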

HPV-16 [6] = test: HPV DNA by qPCR in W12-20850 cells; format: cell-based
IM9 cells [7] = test: Apoptosis assay; format: cell-based, human; conditions: IM9, 20 h exposure
Procedure, shortened: (§2)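 Apoptosis read as cytoplasmic histone-associated DNA fragments with a Cell Death Detection ELISA kit. Exposure was 20 h for IM9 and MT4 and 40 h for W12 and U937. A405 was read kinetically at 30 °C, and the rate per hour came from linear regression of the linear portion. A Fas-activating antibody was the positive control.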

EBV = test: Viral yield in IM9 cells by quantitative PCR; format: cell-based; conditions: data not shown
W12 cells = test: Apoptosis assay; format: cell-based, human; conditions: W12, 40 h exposure
Procedure, shortened: as §2

BJAB = test: Growth of BJAB, MTS; format: cell-based, human; conditions: 72 h
Procedure, shortened: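 Cells were plated in 96-well plates in medium holding serial dilutions of test compound, 1 nM to 10 μM, with DMSO ≤1% (v/v) final. Growth was read by MTS after 72 h at 37 °C: 2 h with reagent plus phenazine methosulfate, then A490. K and Imax came from a fit to a modified Hill equation. Vero cells are African Green monkey.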

[8] = Homo sapiens, read-out: K, Growth, MTS

Compound: O=C(N[C@@H]1CCCc2c1[nH]c1ccc(Cl)cc21)c1ccccn1 [GSK983, N-[(1R)-6-Chloro-2,3,4,9-tetrahydro-1H-carbazol-1-yl]-2-pyridinecarboxamide]
- EC50 (IM9 cells [1]; Homo sapiens, IM-9, 72 h, read-out: K, cell line growth): 16 ± 2 nM
- Selectivity index (IM9 cells [1]; IM9 (EBV) vs activated B cell): >620 ± 80
- Outcome of growth inhibition over time (IM9 cells [1]; IM9, 3 days, higher concentrations): cell death
- EC50 (Namalwa; [8]): 10 ± 2 nM
- Imax, Growth, MTS (Namalwa; Namalwa, EBV integrated): 66% and 66 ± 2.5%
- EC50 (W12-20850 cells; Homo sapiens, W12-20850, read-out: K, Growth, Actin DNA, qPCR): 6 ± 0.4 nM
- Imax, Growth, Actin DNA, qPCR (W12-20850 cells; W12-20850): 60 ± 1%
- Imax, Growth, MTS (HKC/HPV16 cells; HKC/HPV16): 59 ± 1%
- EC50 (HKC/HPV16 cells; [8]): 3 ± 0.4 nM
- Observed maximum inhibition of viral DNA ([2]; productive or episomal infections): 86–99%
- EC50 ([2]; read-out: EC50 values, replication of a variety of unrelated viruses in vitro): 5 to 20 nM
- EC50 (WI38 VA13; Homo sapiens, WI-38 VA13, 72 h, read-out: K, Growth, CTG): 16 ± 5 nM
- Imax, Growth, CTG (WI38 VA13; WI38 VA13, SV40 integrated, 72 h): 28% and 28 ± 2%
- Induction of luciferase under control of the IFIT1 promoter (IFIT1 promoter): Strong induction
- Imax, Growth, MTS (human keratinocyte (HKC)): ∼100%
- K, Growth, MTS (human keratinocyte (HKC)): 40,000 ± 11,800 nM
- Susceptibility of HIV (HIV-1; at concentrations below 1 μM): not susceptible
- Inhibition of HIV-1 infection in PBMCs (HIV-1; concentration range 1 nM to 100 μM): 50% inhibition in the micromolar range
- CC50 at 72 h [3]: > 10000 nM
- CC50 [4]: > 10000 nM
- Imax, Growth, MTS (SiHa; HPV16 integrated): 39 ± 1.6%
- EC50 (SiHa; [8]): 37 ± 6 nM
- Imax, Growth, MTS (CIN612 cells; CIN612): 70 ± 1%
- EC50 (CIN612 cells; [8]): 2.8 ± 0.1 nM
- Imax, Growth, CTG (HEK293; HEK293, Adenovirus 5 integrated, 72 h): 52 ± 2%
- EC50 (HEK293; Homo sapiens, HEK293, 72 h, read-out: K, Growth, CTG): 12 ± 2 nM
- Imax, HPV DNA, qPCR (HPV-16 [5]; HKC/HPV16, HPV type 16): 89 ± 2%
- Selectivity index (HPV-16 [5]; HPV DNA qPCR in HKC/HPV16 vs HKC): 18,000 ± 5,600
- EC50 (HPV-16 [5]; Human papillomavirus 16, read-out: K, HPV DNA, qPCR): 2.2 ± 0.2 nM
- Imax, HPV DNA, qPCR (HPV-31; CIN612, HPV type 31): 86 ± 1%
- Selectivity index (HPV-31; HPV DNA qPCR in CIN612 vs HKC): 16,600 ± 5,000
- EC50 (HPV-31; read-out: K, HPV DNA, qPCR): 2.4 ± 0.1 nM
- EC50 (W12 20861; [8]): 25 ± 9 nM
- Imax, Growth, MTS (W12 20861; W12 20861, HPV16 integrated): 35 ± 2.8%
- Selectivity index (B-LCL 5/2/1; B-LCL 5/2/1 (EBV) vs activated B cell): >700 ± 15
- Imax, cell line growth (B-LCL 5/2/1; B-LCL 5/2/1 (EBV), CTG, 72 h): 93 ± 1%
- EC50 (B-LCL 5/2/1; Homo sapiens, 72 h, read-out: K, cell line growth): 14 ± 0.3 nM
- Imax for reduction of the ratio SV40 DNA / MTS activity of Vero cells (SV40 strain Pa-57): 79 ± 2%
- K for reduction of the ratio SV40 DNA / MTS activity of Vero cells (SV40 strain Pa-57): 12 ± 2 nM
- Selectivity index (HPV-16 [6]; HPV DNA qPCR in W12-20850 vs HKC): 12,000 ± 4,000
- Imax, HPV DNA, qPCR (HPV-16 [6]; W12-20850, HPV type 16): 85 ± 2%
- EC50 (HPV-16 [6]; W12-20850, read-out: K, HPV DNA, qPCR): 3.3 ± 0.5 nM
- HPV copy number, expressed as HPV genomes per actin gene (HPV-16 [6]; W12 cells, at 100 nM GSK983, reduced from 460): 150 HPV genomes per actin gene
- Apoptosis (IM9 cells [7]): induced apoptosis
- Viral yield in IM9 cells by quantitative PCR (EBV): decrease in parallel with inhibition of cell growth
- Apoptosis (W12 cells): apoptosis did not occur
- Imax, Growth, MTS (BJAB; B lymphoblast): 84 ± 1.5%
- EC50 (BJAB; Homo sapiens, read-out: K, growth, MTS): 9 ± 0.6 nM
